Jurkat NFkB inh = lowers PMA/ionomycin-induced NF-kB signal in Jurkat cells. PMA/ionomycin-induced NF-kB luciferase reporter, luminescence. inhibition, % at 4 µM. 330,000 tested, 0.53% active; in the data active = inhibition above about 50%
697 NFkB inh = lowers PMA/ionomycin-induced NF-kB signal in 697 B cells | 697 B-cell NF-kB luciferase reporter, 16 h | inhibition, % at 4 µM | 330,000 tested, 0.33% active | AID 435022; in the data active = inhibition above about 35%
UPR XBP1 act = activators of adaptive arm of unfolded protein response (XBP1); CHO-XBP1 luciferase reporter, IRE1-XBP1 UPR activation, luminescence; percent of tunicamycin response, DMSO as zero; activation, % at 20 µM; 330,000 tested, 0.33% active;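 active = versus positive control, 20 µM dose yields 30% or more activation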
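Material: CHO cell line with stable XBP1 luciferase reporter; schedule: 16-18 h cell attachment at 37 °C, then 6 h compound exposure; signal: glow luminescence from Steady-Glo reagent; medium: serum-containing F12 medium, 10% FBS; benchmarks: tunicamycin 10 µg/mL and vehicle-only wells; read-out: percent activation relative to tunicamycin reference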
CHOP UPR activ = apoptotic UPR (CHOP) activation | 330,000 tested, 0.34% active | CHO-CHOP luciferase reporter, luminescence; percent of tunicamycin response over DMSO baseline | activation, % at 10 µM;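 active = at 10 µM dose, activation of 40% or more, normalized to positive control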
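assay system = CHO CHOP reporter cells | amount = 500 CHO-CHOP cells per well | buffer or medium = F12 with 10% FBS | incubation = 16-18 h cell attachment, then 6 h compound exposure, 37 °C | detection = luminescence read with Steady-Glo | read-out = percent activation relative to tunicamycin control | controls = tunicamycin high control, DMSO low control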
CHOP inhibitor = inhibitors of CHOP induction in ER stress response | CHO-K1 CHOP-promoter luciferase, tunicamycin-induced, 15-18 h | inhibition, % at 10 µM | 220,000 tested, 3.8% active;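 active = compounds that reduced the stress-induced luciferase reporter signal by more than about 70% of percent inhibition, limit read from the data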
697 NFkB conf = inhibitors of the PMA/ionomycin-induced NF-kB reporter in 697 B cells, retest | shares compounds with 697 NFkB inh | AID 449746 | 2,000 tested, 35% active | inhibition, % at 4 µM | 697 B-cell NF-kB luciferase, 16 h; in the data active = inhibition mostly above about 28%, no sharp cut-off; inactive = mostly below about 22%
Numbers stand for hits. The entries come from a sample that favours hits as a whole.

Results for COc1cc(OC)cc(-c2cc3nc(C)c(CCC(=O)Nc4nc(C)cs4)c(C)n3n2)c1 ?
Jurkat NFkB inh: inactive; 697 NFkB inh: 36; UPR XBP1 act: inactive; CHOP UPR activ: inactive; CHOP inhibitor: inactive; 697 NFkB conf: 39

What do the screens show for `COc1ccc(C(=O)N2CCN(c3cccc(Cl)c3)CC2)cc1`?
Jurkat NFkB inh: inactive; 697 NFkB inh: inactive; UPR XBP1 act: inactive; CHOP UPR activ: inactive; CHOP inhibitor: inactive

Results for Cn1nc(-c2ccc(Cl)cc2)nc2c(=O)n(C)c(=O)nc1-2 ?
Jurkat NFkB inh: inactive; 697 NFkB inh: inactive; UPR XBP1 act: inactive; CHOP UPR activ: inactive; 697 NFkB conf: inactive

Results for CCOc1cc2nc(-c3ccc(OC)c(OC)c3)nc(N3CCOCC3)c2cc1OC ?
Jurkat NFkB inh: inactive; 697 NFkB inh: 45; UPR XBP1 act: inactive; CHOP UPR activ: inactive; CHOP inhibitor: inactive; 697 NFkB conf: 38

How did O=c1[nH]c(CN2CCN(Cc3ccc4c(c3)OCO4)CC2)nc2ccccc12 do in these assays?
Jurkat NFkB inh: inactive; 697 NFkB inh: inactive; UPR XBP1 act: inactive; CHOP UPR activ: inactive; CHOP inhibitor: inactive

Results for CSc1nc(C)c(Cc2ccccc2)c(=O)[nH]1 ?
Jurkat NFkB inh: inactive; 697 NFkB inh: inactive; UPR XBP1 act: inactive; CHOP UPR activ: inactive; CHOP inhibitor: inactive

Results for CCOC(=O)c1sc(NC(=O)CSC(=S)N2CCN(C)CC2)nc1C ?
Jurkat NFkB inh: inactive; 697 NFkB inh: inactive; UPR XBP1 act: inactive; CHOP UPR activ: inactive; CHOP inhibitor: inactive

Results for c1ccc(Cn2ncc3c(NCc4ccco4)ncnc32)cc1 ?
Jurkat NFkB inh: inactive; 697 NFkB inh: inactive; UPR XBP1 act: inactive; CHOP UPR activ: inactive; CHOP inhibitor: inactive

Results for CC(C)(CSc1ncccn1)NS(=O)(=O)c1ccccc1 ?
Jurkat NFkB inh: inactive; 697 NFkB inh: 39; UPR XBP1 act: inactive; CHOP UPR activ: inactive; CHOP inhibitor: inactive; 697 NFkB conf: inactive

What do the screens show for `COc1ccc(C=C(C(C)=O)C(C)=O)cc1OC`?
Jurkat NFkB inh: inactive; 697 NFkB inh: 42.7; UPR XBP1 act: inactive; CHOP UPR activ: inactive; CHOP inhibitor: inactive; 697 NFkB conf: 30.3

Results for CS(=O)(=O)N1CCCC(C(=O)N2CCN(c3cccc(Cl)c3)CC2)C1 (centres undefined) ?
Jurkat NFkB inh: inactive; 697 NFkB inh: inactive; UPR XBP1 act: inactive; CHOP UPR activ: inactive; CHOP inhibitor: inactive

Results for Oc1ccccc1-c1cc(-c2ccc3c(c2)OCCO3)n[nH]1 ?
Jurkat NFkB inh: inactive; 697 NFkB inh: inactive; UPR XBP1 act: inactive; CHOP UPR activ: inactive; CHOP inhibitor: inactive; 697 NFkB conf: inactive

What do the screens show for `CC1CCc2nc(NC(=O)C3COc4ccccc4O3)sc2C1` (centres undefined)?
Jurkat NFkB inh: inactive; 697 NFkB inh: inactive; UPR XBP1 act: inactive; CHOP UPR activ: inactive; CHOP inhibitor: 78.5; 697 NFkB conf: inactive

Results for O=C(CSc1nc(C2CC2)nc2ccccc12)N1CCCCC1 ?
Jurkat NFkB inh: inactive; 697 NFkB inh: inactive; UPR XBP1 act: inactive; CHOP UPR activ: inactive

What do the screens show for `COc1cc(CNCCO)cc(Br)c1OCc1ccccc1Cl`?
Jurkat NFkB inh: inactive; 697 NFkB inh: inactive; UPR XBP1 act: inactive; CHOP UPR activ: inactive; CHOP inhibitor: inactive

How did COc1ccc(C(=O)Nc2ccc(N3CCN(Cc4ccccc4)CC3)cc2)cc1 do in these assays?
Jurkat NFkB inh: inactive; 697 NFkB inh: inactive; UPR XBP1 act: inactive; CHOP UPR activ: inactive; CHOP inhibitor: inactive

Results for CCC(=O)Nc1ccc(NC(=S)NC(=O)c2cc3ccccc3o2)cc1 ?
Jurkat NFkB inh: inactive; 697 NFkB inh: inactive; UPR XBP1 act: inactive; CHOP UPR activ: inactive; CHOP inhibitor: inactive

Results for CCCCCc1c(C)nc(Nc2nc(C)c3cc(OC)ccc3n2)[nH]c1=O ?
Jurkat NFkB inh: inactive; 697 NFkB inh: 39; UPR XBP1 act: inactive; CHOP UPR activ: inactive; CHOP inhibitor: 90; 697 NFkB conf: inactive

Results for CCc1ccc(N(CC(=O)NC2CCCCC2)C(=O)CCC(=O)Nc2ccccn2)cc1 ?
Jurkat NFkB inh: inactive; 697 NFkB inh: inactive; UPR XBP1 act: inactive; CHOP UPR activ: inactive
